Assay results reported in ChEMBL document CHEMBL1123566, “Synthesis and cardiac electrophysiological activity of 2- and 3-[(substituted phenyl)alkyl]quinuclidines. Structure-activity relationships” (1987).
Where “and” joins values, the source holds several entries; their conditions need not be identical. Equal entries are not always repeated.

Columns and labels:
Canis familiaris [1] = species: Canis familiaris; experiment: In vitro electrophysiological evaluation in canine cardiac Purkinje fibres reported as percent change Vmax at 10 uM at concentration range of 1-100 uM.; assay type: functional; conditions: Canis lupus familiaris, Purkinje fiber
Method in brief: (§1)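 Canine cardiac Purkinje fibres, intracellular microelectrode recording, paced at a basic cycle length of 1 s. APD95 and Vmax read simultaneously. Compound: 10 mM stock in deionized water, diluted into Tyrode's solution, tested over the stated concentration range. Each fibre used once as its own control. Result is % change from control, given at 10 µM or as the maximum with its concentration. M = <10% decrease or an increase in Vmax.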

Canis familiaris [2] = experiment: Heart rate was determined by intraduodenal administration of two doses of 10 mg/kg (low dose) of compound in anesthetized dogs. Value was reported for experiment 1; assay type: functional, Canis lupus familiaris
Method in brief: (§2)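 Anesthetized dogs; compound given intraduodenally, generally as two doses, the second a cumulative (high) dose. LV functional refractory period and conduction time measured 15, 30 and 45 min after dosing; heart rate and blood pressure measured during nonpacing intervals. Values are % change from control, given per individual animal. Active if FRP or CT prolonged by ≥12%.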

Canis familiaris [3] = experiment: Mean arterial blood pressure was determined by intraduodenal administration of two dosages of 10 mg/kg of compound in anesthetized dogs. Value was reported for experiment 1; assay type: functional, Canis lupus familiaris
Method in brief: (§3)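 Anesthetized dogs received two intraduodenal doses, the second cumulative (low dose/high dose). Left ventricular FRP and CT were measured 15, 30 and 45 min after dosing. Heart rate and mean blood pressure were taken during nonpacing intervals. Values are percent change from control. The vehicle was 5% dextrose in water/tragacanth. Activity was defined as ≥12% prolongation of FRP or CT.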

Canis familiaris [4] = species: Canis familiaris; experiment: In vitro electrophysiological evaluation in canine cardiac ventricular muscle reported as % change for conduction time(CT) at 10 uM at 0.1-100 uM concentration range; Minimal (<10% decrease or increase in CT).; assay type: functional, Canis lupus familiaris, Muscle tissue
Canis familiaris [5] = experiment: Conduction time was determined by intraduodenal administration of two doses of 30 mg/kg (high dose) of compound in anesthetized dogs. Value was reported for experiment 1; assay type: functional, Canis lupus familiaris; method in brief: as §2
Canis familiaris [6] = experiment: Mean arterial blood pressure was determined by intraduodenal administration of two dosages of 10 mg/kg of compound in anesthetized dogs. Value was reported for experiment 2; assay type: functional, Canis lupus familiaris; method in brief: as §3
Canis familiaris [7] = species: Canis familiaris; experiment: In vitro electrophysiological evaluation in canine cardiac Purkinje fibres reported as percent change Vmax at 10 uM at concentration range of 1-100 uM; Minimal (<10% decrease or increase in V max).; assay type: functional; conditions: Canis lupus familiaris, Purkinje fiber; method in brief: as §1
Canis familiaris [8] = species: Canis familiaris; experiment: In vitro electrophysiological evaluation in canine cardiac ventricular muscle reported as maximum % change for conduction time(CT) at 0.1-100 uM concentration range; Minimal (<10% decrease or increase in CT).; assay type: functional, Canis lupus familiaris, Muscle tissue
Method in brief: (§4)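 Canine right ventricle and papillary muscle strips in oxygenated Tyrode's solution, fitted with stimulating and recording electrodes. The extra-stimulus conduction-interval method was adapted for in vitro use. FRP and CT were read from a conduction-interval curve before and after various compound concentrations, and expressed as percent change from control. Compounds were taken from 10 mM deionized-water stock into Tyrode's. Each strip was used once as its own control.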

Canis familiaris [9] = experiment: Heart rate was determined by intraduodenal administration of two dosages of 30 mg/kg of compound in anesthetized dogs. Value was reported for experiment 1; assay type: functional, Canis lupus familiaris; method in brief: as §2
Canis familiaris [10] = experiment: Left ventricular refractory period was determined by intraduodenal administration of two doses of 24 mg/kg (high dose) of compound in anesthetized dogs. Value was reported for experiment 2; assay type: functional, Canis lupus familiaris, Cardiac ventricle
Canis familiaris [11] = experiment: Heart rate was determined by intraduodenal administration of two dosages of 10 mg/kg of compound in anesthetized dogs. Value was reported for experiment 2; assay type: functional, Canis lupus familiaris; method in brief: as §2
Canis familiaris [12] = experiment: Left ventricular refractory period was determined by intraduodenal administration of two doses of 10 mg/kg (low dose) of compound in anesthetized dogs. Value was reported for experiment 1; assay type: functional, Canis lupus familiaris, Cardiac ventricle
Canis familiaris [13] = species: Canis familiaris; experiment: In vitro electrophysiological evaluation in canine cardiac Purkinje fibres reported as maximum percent change Vmax concentration range of 1-100 uM; Minimal (<10% decrease or increase in V max).; assay type: functional; conditions: Canis lupus familiaris; Purkinje fiber; method in brief: as §1
Canis familiaris [14] = experiment: Conduction time was determined by intraduodenal administration of two doses of 24 mg/kg (high dose) of compound in anesthetized dogs. Value was reported for experiment 2; assay type: functional, Canis lupus familiaris; method in brief: as §2
Canis familiaris [15] = experiment: Mean arterial blood pressure was determined by intraduodenal administration of two dosages of 30 mg/kg of compound in anesthetized dogs. Value was reported for experiment 1; assay type: functional, Canis lupus familiaris; method in brief: as §3
Canis familiaris [16] = species: Canis familiaris; experiment: In vitro electrophysiological activity in canine cardiac occurred is 100 uM; assay type: functional, Canis lupus familiaris, Heart
Canis familiaris [17] = experiment: Conduction time was determined by intraduodenal administration of two doses of 10 mg/kg (low dose) of compound in anesthetized dogs. Value was reported for experiment 1; assay type: functional, Canis lupus familiaris; method in brief: as §2
Canis familiaris [18] = experiment: Heart rate was determined by intraduodenal administration of two dosages of 24 mg/kg of compound in anesthetized dogs. Value was reported for experiment 2; assay type: functional, Canis lupus familiaris; method in brief: as §2
Canis familiaris [19] = species: Canis familiaris; experiment: In vitro electrophysiological evaluation in canine cardiac Purkinje fibres reported as % change for action potential duration at 1-100 uM concentration range; assay type: functional, Canis lupus familiaris, Purkinje fiber; method in brief: as §1
Canis familiaris [20] = species: Canis familiaris; experiment: In vitro electrophysiological evaluation in canine cardiac Purkinje fibres reported as % change for action potential duration at a concentration of 10 uM; assay type: functional, Canis lupus familiaris, Purkinje fiber; method in brief: as §1
Canis familiaris [21] = species: Canis familiaris; experiment: In vitro electrophysiological evaluation in canine cardiac ventricular muscle reported as maximum % change for functional refractory period (FRP) at 0.1-100 uM concentration range; concentration at which it occurred is 100 uM.; design: species or system Canis lupus familiaris, Muscle tissue; method in brief: as §4
Canis familiaris [22] = experiment: Mean arterial blood pressure was determined by intraduodenal administration of two dosages of 24 mg/kg of compound in anesthetized dogs. Value was reported for experiment 2; assay type: functional, Canis lupus familiaris
Canis familiaris [23] = species: Canis familiaris; experiment: (§5) In vitro electrophysiological activity in canine cardiac occurred is 10 uM; assay type: functional, Canis lupus familiaris, Heart
Canis familiaris [24] = experiment: Left ventricular refractory period was determined by intraduodenal administration of two doses of 10 mg/kg (low dose) of compound in anesthetized dogs. Value was reported for experiment 2; assay type: functional, Canis lupus familiaris, Cardiac ventricle
Canis familiaris [25] = species: Canis familiaris; experiment: as §5; assay type: functional, Canis lupus familiaris, Heart; remark: listed apart in the source
Canis familiaris [26] = experiment: Left ventricular refractory period was determined by intraduodenal administration two doses of 30 mg/kg (high dose) of compound in anesthetized dogs. Value was reported for experiment 1; assay type: functional, Canis lupus familiaris, Cardiac ventricle
Canis familiaris [27] = experiment: Conduction time was determined by intraduodenal administration of two doses of 10 mg/kg (low dose) of compound in anesthetized dogs. Value was reported for experiment 2; assay type: functional, Canis lupus familiaris; method in brief: as §2
Canis familiaris [28] = species: Canis familiaris; experiment: In vitro electrophysiological evaluation in canine cardiac ventricular muscle reported as % change for the functional refractory period (FRP) at 10 uM at concentration range of 0.1-100 uM; design: species or system Canis lupus familiaris, Muscle tissue; method in brief: as §4
Canis familiaris [29] = species: Canis familiaris; experiment: In vitro electrophysiological evaluation in canine cardiac occurred is 100 uM; assay type: functional; conditions: Canis lupus familiaris; Heart

In the case of `Cl.O=C(CCC1C(=O)C2CCN1CC2)c1ccc([N+](=O)[O-])cc1` (centres undefined), the Vmax (Canis familiaris [1]) is reported as -17%, the HR (Canis familiaris [2]) is reported as -23% and the Mean blood pressure (Canis familiaris [3]) is reported as -11%. For the same compound, the CT (Canis familiaris [4]) was less than 10%, the CT (Canis familiaris [5]) was 2% and the Mean blood pressure (Canis familiaris [6]) was -10%. For the same compound, the Vmax (Canis familiaris [7]) was less than 10%, the CT (Canis familiaris [8]) was less than 10% and the HR (Canis familiaris [9]) was -31%. For the same compound, the “LV FRP” value (Canis familiaris [10]) was 19%, the HR (Canis familiaris [11]) was -35% and the “LV FRP” value (Canis familiaris [12]) was 14%. The Vmax (Canis familiaris [13]) was less than 10%, the CT (Canis familiaris [14]) was 11% and the Mean blood pressure (Canis familiaris [15]) was -21%. The APD95 (Canis familiaris [16]) was 13% and -10%, the CT (Canis familiaris [17]) was -1% and the HR (Canis familiaris [18]) was -40%. The APD95 (Canis familiaris [19]) was 53% and 25%, the APD95 (Canis familiaris [20]) was 36% and the FRP (Canis familiaris [21]) was 25% and 22%. For the same compound, the Mean blood pressure (Canis familiaris [22]) was -1%, the APD95 (Canis familiaris [23]) was 53% and the “LV FRP” value (Canis familiaris [24]) was 16%. The APD95 (Canis familiaris [25]) was 36% and 25%, the “LV FRP” value (Canis familiaris [26]) was 15% and the CT (Canis familiaris [27]) was 6%. For the same compound, the FRP (Canis familiaris [28]) was 15% and 17% and the Vmax (Canis familiaris [29]) was -23%.
